According to ChEMBL document CHEMBL4266021 (J Nat Prod, 2018):

Key:
Liver carboxylesterase 1 [1] = molecular target: T1, Liver carboxylesterase 1 (Homo sapiens, UniProt P23141); experiment: Binding affinity to serine residue of human CE1 assessed as adduct formation at 10 uM by mass spectrum analysis
T1 sequence (P23141 whole entry): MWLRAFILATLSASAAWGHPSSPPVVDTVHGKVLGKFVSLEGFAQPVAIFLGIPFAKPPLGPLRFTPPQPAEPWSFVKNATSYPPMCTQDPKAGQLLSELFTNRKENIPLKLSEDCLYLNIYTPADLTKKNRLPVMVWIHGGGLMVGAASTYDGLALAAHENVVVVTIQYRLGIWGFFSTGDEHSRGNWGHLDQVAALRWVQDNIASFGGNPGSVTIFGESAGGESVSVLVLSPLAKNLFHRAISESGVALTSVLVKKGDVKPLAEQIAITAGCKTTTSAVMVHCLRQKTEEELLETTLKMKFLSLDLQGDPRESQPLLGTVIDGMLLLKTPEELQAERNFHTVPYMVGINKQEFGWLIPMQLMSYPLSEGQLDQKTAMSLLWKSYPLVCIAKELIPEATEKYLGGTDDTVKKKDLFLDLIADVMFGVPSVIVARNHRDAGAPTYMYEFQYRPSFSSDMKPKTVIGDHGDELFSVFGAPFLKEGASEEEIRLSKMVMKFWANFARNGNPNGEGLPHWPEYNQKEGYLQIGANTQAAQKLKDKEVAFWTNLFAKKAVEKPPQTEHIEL
Summary of the method: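 hCE1 purified from serum-free medium of baculovirus-infected Spodoptera frugiperda cells, incubated with 10μM inhibitor. Unbound compound removed by dilution and repeated size-exclusion spin chromatography. Intact mass by ESI positive-mode MS (600–2800 m/z) in 3:2 water-acetonitrile with 0.1% formic acid, 2 min acquisition. Spectra deconvoluted, and adduct read as mass shift versus DMSO-treated protein.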

Cholinesterase [2] = molecular target: T2, Cholinesterase (Homo sapiens, UniProt P06276); experiment: Inhibition of human BuChE using butyrylhiocholine as substrate
Acetylcholinesterase [3] = molecular target: T3, Acetylcholinesterase (Homo sapiens, UniProt P22303); experiment: Inhibition of human AChE using acetylthiocholine as substrate
[4] = Irreversible inhibition of human intestinal carboxylesterase assessed as residual activity preincubated with enzyme followed by compound dilution measured after 18 hrs using o-NPA as substrate relative to control
Summary of the method: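 Purified recombinant hiCE pre-incubated with inhibitor, then extensively diluted and passed through size-exclusion filtration to remove free compound. Recovered protein assayed for residual esterase activity with o-NPA. Benzil (reversible inhibitor) and DMSO (solvent) served as controls.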

Acetylcholinesterase [5] = molecular target: T3, Acetylcholinesterase; experiment: Inhibition of human AChE at 10 uM using acetylthiocholine as substrate relative to control
carboxylesterase 1 (CE1) [6] = molecular target: T4, carboxylesterase 1 (CE1) (Homo sapiens, UniProt P23141); experiment: Inhibition of human CE1 expressed in human U373MG cells assessed as reduction in enzyme-mediated oseltamivir hydrolysis by measuring oseltamivir carboxylate level at 10 uM preincubated for 10 mins followed by oseltamivir addition measured after 30 mins by UPLC-MS analysis relative to control; assay type: cell-based; design: scale not given: the % may be the effect or the level left; conditions: U373MG cells that express human CE1, probe oseltamivir, read-out: Activity
T4 sequence (P23141 whole entry): T1 sequence (P23141 whole entry)
Summary of the method: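 U373MG glioblastoma cells engineered to express hCE1 (~10^6 per well) were pre-incubated 10 min with 10μM inhibitor, then oseltamivir was added (20μM final) for 30 min. Media were harvested, mixed with an equal volume of acetonitrile and centrifuged. Oseltamivir carboxylate was measured by UPLC (C18, water:acetonitrile gradient) with MS detection, as percent of DMSO-treated cells. Benzil was the positive control; duplicate points.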

[7] = Inhibition of human intestinal carboxylesterase using o-nitrophenyl acetate as substrate
Summary of the method: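 Recombinant hiCE secreted from baculovirus-infected Spodoptera frugiperda cells and purified from serum-free medium. Activity measured spectrophotometrically with o-nitrophenyl acetate as substrate. Routinely at least 8 inhibitor concentrations tested, and Ki derived.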

Cholinesterase [8] = molecular target: T2, Cholinesterase; experiment: Inhibition of human BuChE at 10 uM using butyrylhiocholine as substrate relative to control
carboxylesterase 1 (CE1) [9] = molecular target: T4, carboxylesterase 1 (CE1); experiment: Inhibition of human CE1 expressed in human U373MG cells assessed as reduction in enzyme-mediated oseltamivir hydrolysis at 10 uM preincubated for 10 mins followed by oseltamivir addition measured after 30 mins by UPLC-MS analysis relative to control; assay type: cell-based; conditions: U373MG cells that express human CE1, probe oseltamivir
Summary of the method: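 U373MG glioblastoma cells expressing hCE1 (~10^6 per well) pretreated 10 min with 10μM inhibitor, then given oseltamivir (20μM final). After 30 min, media harvested, mixed with an equal volume of acetonitrile and centrifuged. Oseltamivir carboxylate quantified by UPLC (C18, water:acetonitrile gradient) with MS detection. Expressed as percent of DMSO-treated cells. Benzil used as positive control; duplicate points.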

carboxylesterase 1 (CE1) [10] = molecular target: T4, carboxylesterase 1 (CE1); experiment: Irreversible inhibition of human CE1 assessed as residual activity preincubated with enzyme followed by compound dilution measured after 18 hrs using o-NPA as substrate relative to control; conditions: probe o-NPA, read-out: Activity
Liver carboxylesterase 1 [11] = molecular target: T1, Liver carboxylesterase 1; experiment: Inhibition of human CE1 using o-NPA as substrate
Summary of the method: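 Recombinant human CE1 was purified from serum-free media of baculovirus-infected Spodoptera frugiperda cells secreting the enzyme. Activity was read spectrophotometrically with o-nitrophenyl acetate as substrate. At least 8 inhibitor concentrations were used and Ki was derived from them.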

T3 sequence (P22303 whole entry): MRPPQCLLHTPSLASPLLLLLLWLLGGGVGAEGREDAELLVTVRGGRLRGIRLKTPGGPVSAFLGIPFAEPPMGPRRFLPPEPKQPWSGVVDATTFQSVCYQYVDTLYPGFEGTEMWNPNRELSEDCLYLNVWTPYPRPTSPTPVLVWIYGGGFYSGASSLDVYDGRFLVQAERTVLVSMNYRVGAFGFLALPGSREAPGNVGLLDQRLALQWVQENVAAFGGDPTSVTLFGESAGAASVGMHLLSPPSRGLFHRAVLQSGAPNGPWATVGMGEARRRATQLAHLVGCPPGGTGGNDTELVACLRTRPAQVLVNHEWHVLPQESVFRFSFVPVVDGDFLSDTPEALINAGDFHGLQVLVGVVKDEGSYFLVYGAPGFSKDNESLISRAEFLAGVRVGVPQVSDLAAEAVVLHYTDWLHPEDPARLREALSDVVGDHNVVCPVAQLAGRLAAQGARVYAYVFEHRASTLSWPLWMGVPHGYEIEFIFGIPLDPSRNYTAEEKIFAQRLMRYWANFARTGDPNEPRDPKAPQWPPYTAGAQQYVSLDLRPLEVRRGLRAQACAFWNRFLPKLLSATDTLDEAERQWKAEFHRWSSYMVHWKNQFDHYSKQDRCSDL
T2 sequence (P06276 whole entry): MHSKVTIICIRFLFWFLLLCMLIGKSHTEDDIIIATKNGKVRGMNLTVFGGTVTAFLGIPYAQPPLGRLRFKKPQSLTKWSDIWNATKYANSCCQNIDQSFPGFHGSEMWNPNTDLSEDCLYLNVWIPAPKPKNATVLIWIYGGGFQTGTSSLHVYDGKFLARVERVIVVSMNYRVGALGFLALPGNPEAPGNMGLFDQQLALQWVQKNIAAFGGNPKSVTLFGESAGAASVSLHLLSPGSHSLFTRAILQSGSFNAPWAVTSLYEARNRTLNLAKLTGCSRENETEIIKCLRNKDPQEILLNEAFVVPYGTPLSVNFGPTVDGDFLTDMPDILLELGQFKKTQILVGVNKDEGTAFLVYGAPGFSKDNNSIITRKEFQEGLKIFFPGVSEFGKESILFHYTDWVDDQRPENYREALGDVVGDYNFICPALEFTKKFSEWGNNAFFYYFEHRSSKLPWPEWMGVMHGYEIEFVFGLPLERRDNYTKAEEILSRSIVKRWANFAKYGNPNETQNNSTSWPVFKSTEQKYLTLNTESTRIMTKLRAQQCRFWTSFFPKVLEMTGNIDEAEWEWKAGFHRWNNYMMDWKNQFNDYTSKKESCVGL

| Structure (SMILES) | Activity (Liver carboxylesterase 1 [1]) | IC50 (Cholinesterase [2]) [nM] | IC50 (Acetylcholinesterase [3]) [nM] | Activity [4] [%] | inhibition (Acetylcholinesterase [5]) [%] | activity at 0.5 h, 10 µM (carboxylesterase 1 (CE1) [6]) [%] | Ki [7] [nM] | inhibition (Cholinesterase [8]) [%] | inhibition at 0.5 h, 10 µM (carboxylesterase 1 (CE1) [9]) [%] | activity at 18 h (carboxylesterase 1 (CE1) [10]) [%] | Ki (Liver carboxylesterase 1 [11]) [nM] |
| --- | --- | --- | --- | --- | --- | --- | --- | --- | --- | --- | --- |
| O=S(=O)(F)Cc1ccccc1 [PHENYLMETHYLSULFONYLFLUORIDE] | Active |  |  |  |  |  |  |  |  |  |  |
| C[C@H]1COc2c1c(=O)oc(=O)c1c3c(ccc21)C(C)(C)CCC3 |  | 2840 | 3210 | 1 to 9 | 68 | 10 | 0.75 | 69 | > 70 | 3 to 16 |  |
| Cc1cccc2c1ccc1c3c(c(=O)oc(=O)c12)[C@@H](C)CO3 | Active | 7820 | 10100 | 18 | 66 | 1 | 0.61 | 61 | 99 | 9 | 3.6 |
| Cc1cccc2c1ccc1c3occ(C)c3c(=O)oc(=O)c21 |  | > 10000 | > 10000 | 4 | 47 | 12 | 0.82 | 32 | > 70 | 54 | 2.4 |
| O=C(C(=O)c1ccccc1)c1ccccc1 [BENZIL] |  |  |  | 98 |  | 5 |  |  |  | 85 |  |
| Cc1coc2c1c(=O)oc(=O)c1c3c(ccc12)C(C)(C)CCC3 | Active | 7880 | 3310 | 0.1 to 40 | 65 | 27 | 1.4 | 38 | > 70 | 6 to 10 |  |
